The list is not random: actives were taken first. Their share in the collection is about 2.7%.
AF4-AF9 inh – blocks AF4 peptide binding to human AF9; P42568; AlphaScreen, biotin-AF4 peptide binding to FLAG-AF9; inhibition, % at 10 µM; 0.47% of 350,000 active; AID 651704;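 active means every replicate reaching a set inhibition limit, whatever the replicate mean, cut at about 25% in these data; inconclusive means mean inhibition reaches that limit but some replicates miss it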
CaV13 ICDI inh – Disruptors of the CACNA1D IQ motif to Ca2+-dependent inactivation inhibitor domain association, primary screening, Förster resonance energy transfer in intact living … | 0.098% of 340,000 active | inhibition, % at 12.3 µM | HEK cells, CFP/YFP FRET ICDI-IQ, plate reader, 10 min; percent FRET-ratio fall versus neutral wells;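 active means mean replicate inhibition of at least 30% and at least 1% of replicates passing that level; inconclusive means only one of the two criteria is met; inactive means neither criterion is met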
SIRT5 inh – sirtuin-5 (human) deacylase inhibition. Q9NXA8. inhibition, % at 15 µM. 1.1% of 330,000 active. Purified SirT5, succinyl-peptide AMC, trypsin-coupled fluorescence; in the data active means inhibition above about 15%; inconclusive means no clear call, values can overlap the other calls
Target sequence (Q9NXA8 whole entry, looked up): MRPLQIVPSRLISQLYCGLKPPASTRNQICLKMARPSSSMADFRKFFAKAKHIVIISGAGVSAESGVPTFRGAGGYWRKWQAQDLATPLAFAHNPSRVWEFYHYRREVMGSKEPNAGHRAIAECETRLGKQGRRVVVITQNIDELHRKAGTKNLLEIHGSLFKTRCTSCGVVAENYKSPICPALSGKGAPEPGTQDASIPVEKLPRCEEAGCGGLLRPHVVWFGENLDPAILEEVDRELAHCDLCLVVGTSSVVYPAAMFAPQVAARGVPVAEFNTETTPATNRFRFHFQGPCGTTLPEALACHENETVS
DENV2 CPE rescue – protects cells from dengue virus 2 cytopathic effect; DENV2-infected cells, cytopathic effect rescue, plate reader; 1.7% of 350,000 active; AID 651640; CPE inhibition, % at 9.99 µM; in the data active means CPE inhibition above about 20%, passing the limit was not always enough; inconclusive means no clear call, values can overlap the other calls; tested in BHK-21 cells
S100A4 MyoIIA – inhibitors of human S100A4 binding to myosin IIA peptide. P26447. AID 652163. S100A4/TAMRA-MyoIIA peptide fluorescence polarization. 0.14% of 360,000 active. inhibition, % at 10.7 µM;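 active means mean inhibition of at least 70% across replicates, with every replicate also reaching that level; inconclusive means mean inhibition reaches 70% but some replicates fall short; inactive means mean inhibition below 70%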
Target sequence (P26447 whole entry, looked up): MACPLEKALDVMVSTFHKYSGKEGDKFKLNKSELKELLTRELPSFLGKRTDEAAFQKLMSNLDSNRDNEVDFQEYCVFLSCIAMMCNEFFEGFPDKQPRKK
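Compound dosing: one dose per compound; test system: human S100A4 monomer with TAMRA-labelled myosin IIA peptide; probe or stimulus: TAMRA-labelled myosin IIA heavy-chain peptide probe, 5 nM; medium: HEPES buffer with Ca2+, pH 7.2; schedule: 5 min incubation before reading; benchmarks: neutral control DMSO, positive control TFP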
Large screens that a line does not name were inactive.

CCCCCCCC/C=C\CCCCCCCC(=O)NCCc1ccc(O)c(O)c1	SIRT5 inh 31.7
NCc1cc2c3c(c1)CCCN3CCC2	AF4-AF9 inh 51
O=C(N[C@@H]1CC[C@H](CCn2cc(-c3ccccn3)nn2)O[C@@H]1CO)c1cccnc1	none (no result: CaV13 ICDI inh)
C[C@@H]1CN([C@H](C)CO)C(=O)c2cc(C#CC3CC3)cnc2O[C@H]1CN(C)C	none (no result: CaV13 ICDI inh)
COc1ccc(NC(=O)N2C[C@@H](O)COC[C@@H]3O[C@H](CC(=O)NC4Cc5ccccc5C4)CC[C@H]32)cc1	DENV2 CPE rescue 100 (no result: CaV13 ICDI inh)
CC1CCCCN1Cc1c(O)ccc2c(=O)c(-c3nc4ccccc4s3)coc12 (configuration not stated)	CaV13 ICDI inh 44.4 (no result: DENV2 CPE rescue)
CCC(=O)N1CCCCN2[C@@H](CO)[C@H](c3ccc(-c4ccc(F)cc4)cc3)[C@@H]2C1	DENV2 CPE rescue 25 (no result: CaV13 ICDI inh)
COc1cc2[nH]c(=O)n(CCCC(=O)N3CC=C(c4ccccc4)CC3)c(=O)c2cc1OC	none (no result: AF4-AF9 inh, SIRT5 inh, DENV2 CPE rescue, S100A4 MyoIIA)
O=C(c1cccc(F)c1)N1CC[C@H]2[C@H](CO)Nc3ccc(-c4ccc(F)cc4)cc3[C@H]21	S100A4 MyoIIA 102 (no result: CaV13 ICDI inh)
C[C@@H]1CN([C@H](C)CO)C(=O)c2cccc(NC(=O)Nc3ccc4c(c3)OCO4)c2O[C@@H]1CN(C)C(=O)Nc1ccc(C(F)(F)F)cc1	none (no result: CaV13 ICDI inh)
CCOC(=O)C(C#N)=C1CCN(Cc2ccccc2)CC1	none
Fc1ccc(COc2cccc3cccnc23)cc1	none
COc1ccc(OC(=O)N(C)C[C@H]2OCc3ccccc3-c3ccccc3C(=O)N([C@H](C)CO)C[C@H]2C)cc1	none (no result: CaV13 ICDI inh)
CN(C)C(=O)c1ccc(-c2ccc(C3[C@@H]4CN(C(=O)c5cnccn5)C[C@H]3N4)cc2)cc1 (some centres not stated)	none (no result: CaV13 ICDI inh)
CNC(=O)C[C@@H]1CC[C@@H]2[C@@H](COc3ccc(NC(=O)NC4CCCC4)cc3C(=O)N2C)O1	none (no result: CaV13 ICDI inh)
CCC(C)n1c(=N)c(C#N)cc2c(=O)n3cc(C)ccc3nc21 (configuration not stated)	CaV13 ICDI inh 57.1, DENV2 CPE rescue inconclusive
O=C(c1ccccc1)N1CC[C@@H]2[C@H]1c1cc(-c3ccc(F)cc3)ccc1N[C@@H]2CO	DENV2 CPE rescue 29 (no result: AF4-AF9 inh, CaV13 ICDI inh, SIRT5 inh, S100A4 MyoIIA)
CCc1cc2c(=O)c(-c3nc4ccccc4n3C)coc2c(CN2CCCCC2C)c1O (configuration not stated)	none
C=CCn1c(SCC(=O)c2ccc(O)c(O)c2)nnc1-c1ccc(C)cc1	SIRT5 inh 44
CN(C)C(=O)c1cccc(-c2ccc3c(c2)[C@H]2[C@H](CCN2C(=O)C2CC2)[C@@H](CO)N3)c1	S100A4 MyoIIA 78.3 (no result: CaV13 ICDI inh)
CCC(=O)N1C[C@H]2[C@@H](c3ccccc31)[C@@H](CO)N2Cc1ccccc1OC	none (no result: CaV13 ICDI inh)
C[C@@H]1CN([C@H](C)CO)C(=O)c2cc(NS(C)(=O)=O)ccc2O[C@H]1CN(C)Cc1ccc(-c2ccccc2)cc1	none (no result: CaV13 ICDI inh)
CCOC(=O)c1cnc2nc(C)nn2c1N	SIRT5 inh 69
O=C(Nc1ccccc1)N1C[C@@H]2N[C@H](C1)C2c1ccc(-c2ccccc2)cc1 (some centres not stated)	none (no result: CaV13 ICDI inh)
CCCN1CCC2(CC1)CN(Cc1ccc3c(c1)OCO3)[C@H](CO)c1[nH]c3cc(OC)ccc3c12	AF4-AF9 inh 30.4 (no result: CaV13 ICDI inh)
COc1ccc(S(=O)(=O)N(C)C[C@@H]2Oc3c(NC(=O)NC(C)C)cccc3C(=O)N([C@H](C)CO)C[C@@H]2C)cc1	none (no result: CaV13 ICDI inh)
CC(NC(=O)c1cccc(S(=O)(=O)N2CCN(Cc3ccccc3)CC2)c1)c1ccc(Br)cc1 (configuration not stated)	DENV2 CPE rescue 25
COc1cc(C2C(C#N)=C(N)Oc3c2ccc2ccccc32)ccc1OCC(=O)Nc1cccc(C)c1 (configuration not stated)	none
COc1cccc2c(=O)n(CC(=O)NCCc3ccccc3)ccc12	none
C[C@H]1CN([C@@H](C)CO)C(=O)c2cccc(NC(=O)C3CCCCC3)c2O[C@H]1CN(C)C(=O)Nc1ccc2c(c1)OCO2	none (no result: CaV13 ICDI inh)
Cn1nc(C(C)(C)C)cc1C(=O)NNC(=O)c1cccc(Cl)c1	AF4-AF9 inh 39.7
Cc1ccc(-n2ncc3c(=O)[nH]c(SCC(=O)N4CCCC4)nc32)cc1C	DENV2 CPE rescue 63
Cc1ccc(C(=O)OCC(=O)Nc2c(C)nn(-c3ccccc3)c2C)c(O)c1	CaV13 ICDI inh 51 (no result: SIRT5 inh)
O=C(C1CCC1)N1CC2(C1)[C@@H](c1ccccc1)[C@@H](CO)N2C(=O)NC1CCCC1	DENV2 CPE rescue 31.2 (no result: CaV13 ICDI inh)
Cc1cc(C)c(C(=O)NC2CCCc3c2cnn3-c2ccc(C)c(C)c2)c(=O)[nH]1 (configuration not stated)	DENV2 CPE rescue 106
CCOc1ccc(C2C(C(=O)OC)=CN(CCOC)C=C2C(=O)OC)cc1	none (no result: AF4-AF9 inh, SIRT5 inh, DENV2 CPE rescue, S100A4 MyoIIA)
COc1ccc(NC(=O)c2cccnc2N2CCCC2)cc1	SIRT5 inh 19
COCC#Cc1cnc2c(c1)C(=O)N([C@@H](C)CO)C[C@H](C)[C@@H](CN(C)C(=O)C1CCC1)O2	none (no result: CaV13 ICDI inh)
OC[C@@H]1[C@@H](c2ccccc2)C2(CN(Cc3nccs3)C2)N1CCC(F)(F)F	none (no result: CaV13 ICDI inh)
CN(C)c1ccc(/C=N/NC(=O)c2nnn(-c3nonc3N)c2CN(C)c2ccccc2)cc1	SIRT5 inh 17
COc1ccc(N2CCN(Cc3nc4c(c(=O)n(C)c(=O)n4C)n3Cc3cccc(C)c3)CC2)cc1	AF4-AF9 inh 33
C[C@@H]1CN([C@@H](C)CO)S(=O)(=O)c2ccc(-c3ccc(C#N)cc3)cc2O[C@@H]1CN(C)C	none (no result: CaV13 ICDI inh)
CCCN1C[C@H](C)[C@H](OC)CN(C)C(=O)c2cc(NC(=O)c3cnccn3)ccc2OC[C@@H]1C	none (no result: CaV13 ICDI inh)
CC1CCC(NC(=O)C2CCC(CNS(=O)(=O)c3ccc4c(c3)C(C)(C)C(=O)N4C)CC2)CC1 (configuration not stated)	none
C[C@@H]1CN([C@H](C)CO)C(=O)c2cc(NC(=O)c3ccncc3)ccc2O[C@@H](C)CCCCO[C@H]1CN(C)C(=O)Nc1ccc(C(F)(F)F)cc1	none (no result: CaV13 ICDI inh)
CC(=O)N(C)C[C@H]1[C@H](c2ccc(-c3ccccc3F)cc2)[C@@H](CO)N1C(C)=O	DENV2 CPE rescue 32 (no result: CaV13 ICDI inh)
Cc1noc(C)c1NC(=O)N(C)C[C@@H]1Oc2c(NS(C)(=O)=O)cccc2C(=O)N([C@H](C)CO)C[C@@H]1C	none (no result: CaV13 ICDI inh)
COc1ccc(-c2ccc3c(c2)[C@@H]2[C@@H](CCN2Cc2ccccc2F)[C@H](CO)N3)cc1	AF4-AF9 inh 26, DENV2 CPE rescue 23 (no result: CaV13 ICDI inh)
COc1ccccc1-c1ccc([C@H]2[C@@H](CO)N(C(C)=O)[C@@H]2CN(C)C(C)=O)cc1	none (no result: CaV13 ICDI inh)
COc1c(C=O)cc2c3c1CCCN3CCC2	none

Bioassay records (PubChem BioAssay)
